# Experimental data published in ChEMBL document CHEMBL1122008, “Lipophilic 5'-(alkyl phosphate) esters of 1-beta-D-arabinofuranosylcytosine and its N4-acyl and 2,2'-anhydro-3'-O-acyl derivatives as potential prodrugs” (1982).
# What was measured:
# Assay type in all cases: functional
# Mus musculus [1] = assay: Antitumor activity against L1210/ara-C leukemia in mice (Percent increase in life span.) at the dose of 500 mg/kg
# How it was run: (§1)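 Same protocol as the L1210 assay, but with 10^5 kinase-deficient L1210/ara-C cells inoculated ip into male B6D2F1J mice (groups of 5–9) on day 0. Treatment begins day 1, qd×5 or q4d(2,6). %ILS = (T/C − 1)×100 using median survival times of treated and control groups. Body weight recorded days 1 and 7.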
# Mus musculus [2] = assay: Antitumor activity against L1210 leukemia in mice (Average 7-day weight change (%)) at the dose of 200 mg/kg
# How it was run: (§2)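 Male B6D2F1J mice, groups of five to nine, inoculated ip with 10^5 L1210 cells on day 0. Drug treatment started day 1 on qd×5 or q4d(2,6) schedule. Vehicles: ara-C in sterile water; the n-butyl phosphate ester in 0.05 M pH 7.4 potassium phosphate buffer; others as suspensions in 0.4% Tween 80/0.5% low-density CMC/0.9% benzyl alcohol/0.9% saline. Mice weighed days 1 and 7; 7-day weight change given as g/mouse and %.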
# Mus musculus [3] = assay: Antitumor activity against L1210 leukemia in mice (Average 7-day weight change (%)) at the dose of 50 mg/kg; how it was run: as §2
# Mus musculus [4] = assay: Antitumor activity against L1210 leukemia in mice (Average weight per mouse on day 1.) at the dose of 500 mg/kg
# How it was run: (§3)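 Male B6D2F1J mice (5–9 per group) received 10^5 L1210 cells i.p. on day 0 and drug from day 1, given qd×5 or q4d(2,6). Vehicles were sterile water, 0.05 M potassium phosphate pH 7.4, or 0.4% Tween 80/0.5% CMC/0.9% benzyl alcohol/0.9% saline. Read-out is average body weight per mouse (g) on day 1.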
# Mus musculus [5] = assay: Antitumor activity against L1210/ara-C leukemia in mice (Average 7-day weight change (%)) at the dose of 200 mg/kg
# How it was run: (§4)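 Male B6D2F1J mice (5–9 per group) were given 10^5 L1210/ara-C cells i.p. on day 0, with treatment from day 1 on qd×5 or q4d(2,6). Vehicles were sterile water, pH 7.4 0.05 M phosphate buffer, or a Tween 80/CMC/benzyl alcohol saline suspension. Weights were taken on days 1 and 7; change is expressed in g/mouse and as a percentage.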
# Mus musculus [6] = assay: Antitumor activity against L1210 leukemia in mice (Average 7-day weight change (%)) at the dose of 500 mg/kg; how it was run: as §2
# Mus musculus [7] = assay: Antitumor activity against L1210/ara-C leukemia in mice (Percent increase in life span.) at the dose of 50 mg/kg; how it was run: as §1
# Mus musculus [8] = assay: Antitumor activity against L1210/ara-C leukemia in mice (Average 7-day weight change (%)) at the dose of 250 mg/kg; how it was run: as §4
# Mus musculus [9] = assay: Antitumor activity against L1210/ara-C leukemia in mice (Average weight per mouse on day 1.) at the dose of 250 mg/kg
# How it was run: (§5)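 Male B6D2F1J mice, groups of 5–9, inoculated ip with 10^5 L1210/ara-C cells on day 0. Dosing began day 1 on a qd×5 or q4d(2,6) schedule. Ara-C was given in sterile water, the n-butyl phosphate ester in 0.05 M pH 7.4 potassium phosphate buffer, and others as suspensions in 0.4% Tween 80/0.5% CMC/0.9% benzyl alcohol/0.9% saline. Mice were weighed on days 1 and 7; 7-day change given in g and %.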
# Mus musculus [10] = assay: Antitumor activity against L1210 leukemia in mice (Average weight per mouse on day 1.) at the dose of 100 mg/kg; how it was run: as §3
# Mus musculus [11] = assay: Antitumor activity against L1210/ara-C leukemia in mice (Percent increase in life span.) at the dose of 1000 mg/kg; how it was run: as §1
# Mus musculus [12] = assay: Antitumor activity against L1210/ara-C leukemia in mice (Average weight per mouse on day 1.) at the dose of 100 mg/kg; how it was run: as §5
# Mus musculus [13] = assay: Antitumor activity against L1210/ara-C leukemia in mice (Average weight per mouse on day 1.) at the dose of 500 mg/kg; how it was run: as §5
# Mus musculus [14] = assay: Antitumor activity against L1210 leukemia in mice (Average 7-day weight change (%)) at the dose of 1000 mg/kg; how it was run: as §2
# Mus musculus [15] = assay: Antitumor activity against L1210 leukemia in mice (Percent increase in life span.) at the dose of 200 mg/kg
# How it was run: (§6)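 Male B6D2F1J mice, groups of 5–9, inoculated ip with 10^5 L1210 cells on day 0. Dosing starts day 1 on a qd×5 or q4d(2,6) schedule. Vehicles are sterile water, pH 7.4 0.05 M potassium phosphate buffer, or 0.4% Tween 80/0.5% CMC/0.9% benzyl alcohol/0.9% saline. %ILS = (T/C − 1)×100 from median survival. Weights taken days 1 and 7.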
# Mus musculus [16] = assay: Antitumor activity against L1210 leukemia in mice (Percent increase in life span.) at the dose of 1000 mg/kg; how it was run: as §6
# Mus musculus [17] = assay: Antitumor activity against L1210 leukemia in mice (Average weight per mouse on day 1.) at the dose of 1000 mg/kg; how it was run: as §3
# Mus musculus [18] = assay: Antitumor activity against L1210/ara-C leukemia in mice (Average 7-day weight change) at the dose of 500 mg/kg; how it was run: as §5
# Mus musculus [19] = assay: Antitumor activity against L1210 leukemia in mice (Average 7-day weight change) at the dose of 50 mg/kg; how it was run: as §2
# Mus musculus [20] = assay: Antitumor activity against L1210/ara-C leukemia in mice (Average 7-day weight change) at the dose of 250 mg/kg; how it was run: as §4
# Mus musculus [21] = assay: Antitumor activity against L1210 leukemia in mice (Average 7-day weight change (%)) at the dose of 250 mg/kg; how it was run: as §2
# Mus musculus [22] = assay: Antitumor activity against L1210/ara-C leukemia in mice (Average 7-day weight change) at the dose of 200 mg/kg; how it was run: as §4
# Mus musculus [23] = assay: Antitumor activity against L1210/ara-C leukemia in mice (Average 7-day weight change (%)) at the dose of 100 mg/kg; how it was run: as §4
# Mus musculus [24] = assay: Antitumor activity against L1210/ara-C leukemia in mice (Percent increase in life span.) at the dose of 100 mg/kg; how it was run: as §1
# Mus musculus [25] = assay: Antitumor activity against L1210/ara-C leukemia in mice (Percent increase in life span.) at the dose of 250 mg/kg; how it was run: as §1
# Mus musculus [26] = assay: Antitumor activity against L1210 leukemia in mice (Percent increase in life span.) at the dose of 50 mg/kg; how it was run: as §6
# Mus musculus [27] = assay: Antitumor activity against L1210 leukemia in mice (Average 7-day weight change (%)) at the dose of 100 mg/kg; how it was run: as §2
# Mus musculus [28] = assay: Antitumor activity against L1210/ara-C leukemia in mice (Average 7-day weight change) at the dose of 100 mg/kg; how it was run: as §4
# Mus musculus [29] = assay: Antitumor activity against L1210 leukemia in mice (Average weight per mouse on day 1.) at the dose of 250 mg/kg; how it was run: as §3
# Mus musculus [30] = assay: Antitumor activity against L1210/ara-C leukemia in mice (Average 7-day weight change) at the dose of 50 mg/kg; how it was run: as §5
# Mus musculus [31] = assay: Antitumor activity against L1210 leukemia in mice (Percent increase in life span.) at the dose of 100 mg/kg; how it was run: as §6
# Mus musculus [32] = assay: Antitumor activity against L1210/ara-C leukemia in mice (Average weight per mouse on day 1.) at the dose of 1000 mg/kg; how it was run: as §5
smiles,measurement,setting,value
Nc1ccn([C@@H]2O[C@H](CO)[C@@H](O)[C@@H]2O)c(=O)n1 [CYTARABINE],ILS at 500 mg/kg,Mus musculus [1],12%
same,Weight change,Mus musculus [2],-7%
same,Weight change,Mus musculus [3],0%
same,Average weight,Mus musculus [4],22.6 g mouse-1
same,Weight change,Mus musculus [5],-14%
same,Weight change,Mus musculus [6],2%
same,ILS at 50 mg/kg,Mus musculus [7],0%
same,Weight change,Mus musculus [8],20%
same,Average weight,Mus musculus [9],19.4 g mouse-1
same,Average weight,Mus musculus [10],22.4 g mouse-1
same,ILS at 1000 mg/kg,Mus musculus [11],0%
same,Average weight,Mus musculus [12],24 g mouse-1
same,Average weight,Mus musculus [13],20.2 g mouse-1
same,Weight change,Mus musculus [14],3%
same,ILS at 200 mg/kg,Mus musculus [15],112%
same,ILS at 1000 mg/kg,Mus musculus [16],87%
same,Average weight,Mus musculus [17],24 g mouse-1
same,Weight change,Mus musculus [18],3.8 g mouse-1
same,Weight change,Mus musculus [19],0.2 g mouse-1
same,Weight change,Mus musculus [20],4 g mouse-1
same,Weight change,Mus musculus [21],7%
same,Weight change,Mus musculus [22],-3.1 g mouse-1
same,Weight change,Mus musculus [23],-4%
same,ILS at 100 mg/kg,Mus musculus [24],-13%
same,ILS at 250 mg/kg,Mus musculus [25],12%
same,ILS at 50 mg/kg,Mus musculus [26],75%
same,Weight change,Mus musculus [27],-5%
same,Weight change,Mus musculus [28],-1.1 g mouse-1
same,Average weight,Mus musculus [29],21.4 g mouse-1
same,Weight change,Mus musculus [30],0.8 g mouse-1
same,ILS at 100 mg/kg,Mus musculus [31],100%
same,Average weight,Mus musculus [32],22 g mouse-1
